Only some compounds are listed: those with a hit (about 5.3% of all), similar ones and a draw of the others.
Beta cell apopt: beta cell apoptosis inhibition. INS-1E cytokine-induced death, ATP luminescence, 48 h; percent of positive-control rescue, neutral wells zero. protection from apoptosis, % (no concentration beside the values). 0.8% of 300,000 active. AID 435005;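 active means Every replicate reaches about 75%, or at least half do and their mean reaches it too, limit read from the data; inconclusive means At least half of replicates reach the limit but their mean does not; inactive means Under half of replicates reach the limit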;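 further: 0% = cytokine-treated negative control wells and 100% = positive control rescue; higher means more ATP so stronger rescue from cytokine killing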
T cruzi inh: blocks replication of Trypanosoma cruzi | 1.4% of 300,000 active | inhibition, % (test concentration not listed) | T. cruzi beta-gal in NIH3T3, luminescence, 90 h;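 active means mean inhibition across valid replicates above about 55%, limit read from the data; inconclusive means mean below that limit but half or more replicates reach it; inactive means mean below it, under half of replicates reach it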;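 further: signal also drops with host cell toxicity which is not excluded here; 0% = plate median of DMSO wells and 100% = zero luminescence signal; higher percent means less beta-gal luminescence so fewer parasites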
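Assay system: NIH/3T3 host cells with β-galactosidase reporter T. cruzi; input: 5,000 host fibroblasts per well; compound: single 50 nL compound addition per well in DMSO; timing: ≥90 h infection period, 3 h prior cell attachment; measured by: GalScreen β-gal luminescence, detergent lysis, 60 min; evaluation: percent inhibition of parasite-derived β-gal signal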
CSC inhib: blocks cancer stem cells; cancer stem cell-like cells viability, luminescence; AID 2717; 1.1% of 300,000 active; inhibition, % at 7.5 µM; in the data active means inhibition above about 75%; inconclusive means no clear call, values can overlap the other calls; tested in HMLE shEcad cells
Calb FLC: C. albicans growth modulation with fluconazole. C. albicans CaCi-2 (fluconazole-resistant clinical isolate) + fluconazole, Alamar Blue growth, 48 h. growth inhibition, % (no concentration beside the values). 0.57% of 300,000 active;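 active means growth inhibition above about 58% in most replicates, limit read from the data, passing the limit was not always enough; inconclusive means exactly half the replicates above a set limit; inactive means most replicates below a set limit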;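 further: all wells also contain fluconazole at 8 µg/ml as a sub-toxic cotreatment; 0% = median of DMSO wells and 100% = median of geldanamycin control wells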
NLRP3 yeast inh: inhibitors of NALP3 inflammasome in yeast; inhibition, % at 10 µM; Yeast reconstituted NLRP3/ASC/caspase-1, beta-gal luminescence, 24 h; 0.39% of 330,000 active;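 active means inhibition of 50% or more; inactive means inhibition below 50%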;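 further: plate controls were induced DMSO wells for no effect and uninduced yeast grown without galactose for full effect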
Mdm2-MdmX inh: inhibitors of human Mdm2/MdmX interaction; O15151+Q00987; SaOS-2 split-luciferase Mdm2/MdmX complementation, luminescence; inhibition, % at 8 µM; 3% of 330,000 active; AID 485346;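 active means inhibition of at least 50% at 8 µM in the primary screen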
Target sequence (O15151 whole entry, looked up): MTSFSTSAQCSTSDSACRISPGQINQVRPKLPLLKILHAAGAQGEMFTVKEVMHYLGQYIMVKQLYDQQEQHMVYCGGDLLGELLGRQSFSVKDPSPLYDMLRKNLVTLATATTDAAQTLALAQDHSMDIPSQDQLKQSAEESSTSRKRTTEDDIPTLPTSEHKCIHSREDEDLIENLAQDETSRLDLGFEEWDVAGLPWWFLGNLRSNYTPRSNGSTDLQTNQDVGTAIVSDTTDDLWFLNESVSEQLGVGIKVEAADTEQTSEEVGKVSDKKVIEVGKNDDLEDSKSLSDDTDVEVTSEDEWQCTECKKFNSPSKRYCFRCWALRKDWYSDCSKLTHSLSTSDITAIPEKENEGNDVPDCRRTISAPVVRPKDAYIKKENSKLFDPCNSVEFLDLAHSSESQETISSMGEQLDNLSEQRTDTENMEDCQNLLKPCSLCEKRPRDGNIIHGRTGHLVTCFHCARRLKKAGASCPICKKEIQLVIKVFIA
Target sequence (Q00987 whole entry, looked up): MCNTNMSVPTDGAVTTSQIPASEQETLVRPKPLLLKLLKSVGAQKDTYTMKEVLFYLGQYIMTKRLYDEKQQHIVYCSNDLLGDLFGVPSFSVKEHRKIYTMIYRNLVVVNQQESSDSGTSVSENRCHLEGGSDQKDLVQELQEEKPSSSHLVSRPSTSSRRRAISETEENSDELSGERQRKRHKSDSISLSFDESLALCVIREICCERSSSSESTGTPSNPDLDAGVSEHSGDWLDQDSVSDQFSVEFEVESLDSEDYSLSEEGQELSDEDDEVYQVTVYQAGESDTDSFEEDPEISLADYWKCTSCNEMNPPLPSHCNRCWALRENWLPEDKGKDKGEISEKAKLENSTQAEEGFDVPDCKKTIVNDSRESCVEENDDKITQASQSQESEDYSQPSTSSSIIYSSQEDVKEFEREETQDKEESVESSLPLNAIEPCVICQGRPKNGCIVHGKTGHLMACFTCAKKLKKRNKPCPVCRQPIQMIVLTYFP
An asterisk follows results filed as active; ? = inconclusive; . = no result shown.

SMILES	Beta cell apopt	T cruzi inh	CSC inhib	Calb FLC	NLRP3 yeast inh	Mdm2-MdmX inh
COc1ccc(C2=CC(c3sccc3C)n3nnnc3N2)cc1 (configuration not stated)	-4.3	-3.2	-6.6	13.2	13.5	-100.6
COc1ccc(NC(C)C(=O)N/N=C/c2ccc([N+](=O)[O-])s2)cc1 (configuration not stated)	5.1	64.8*	2.3	?	18.4	19.4
Cc1snc(S(=O)(=O)/C(C#N)=N/Nc2cccc(C(F)(F)F)c2)c1C#N	1.9	1.1	88.1*	-9.5	11.1	17.0
c1ccc(-c2csc3ncnc(NCC4COc5ccccc5O4)c23)cc1 (configuration not stated)	127.1*	-16.0	50.5	15.6	.	.
Cc1cc(-c2ccccc2)nc(N/N=C/c2ccc(O)cc2O)n1	39.2	-4.3	96.0*	63.0	29.8	46.9
COc1cccc(-c2sc3ccc(OC)cc3c2-c2ccc(O)cc2)c1	3.8	.	129.4*	.	16.9	15.5
CCOC(=O)Nc1ccc(S(=O)(=O)NCCCN2CCOCC2)cc1	-24.5	-9.1	-13.6	6.5	-7.0	6.3
COc1ccc(CN(C(=O)c2snc(C(N)=O)c2N)C(CC(C)C)C(=O)NC2CCCCC2)cc1 (configuration not stated)	3.2	-8.1	16.7	37.5	17.4	3.8
CCC(Sc1nc2cc3c(cc2c(=O)n1Cc1ccco1)OCO3)C(=O)Nc1cccc(OC)c1 (configuration not stated)	.	35.2	14.7	?	-7.9	40.5
O=C(CCc1ccc(S(=O)(=O)NCc2ccccc2)cc1)N1CCN(Cc2ccc3c(c2)OCO3)CC1	.	58.7*	.	-24.6	12.3	29.6
O=C(COC(=O)c1ccc(Br)o1)NC1CCCc2ccccc21 (configuration not stated)	-1.9	.	.	.	20.4	-6.0
CCOc1ccc(S(=O)(=O)N(CC(=O)NCC2CCCO2)c2ccc(F)cc2)cc1 (configuration not stated)	-4.5	-6.1	-1.1	30.9	5.7	13.3
CN1CCN(C(CNC(=O)C(=O)Nc2ccc3c(c2)OCCO3)c2ccc(F)cc2)CC1 (configuration not stated)	-1.2	61.8*	-7.0	8.0	27.5	25.5
CC(=O)Nc1ccc(C(=O)c2ccccc2)cc1	-5.2	5.4	-13.4	-7.6	21.8	21.5
Cc1ccc(NC(=O)CSc2nnc(CNC(=O)c3ccco3)n2C)cc1C	-12.0	-6.2	-6.1	-1.8	0.7	29.3
Cc1[nH]c2ccccc2c1CN1CCN(c2ccccn2)CC1	92.3*	78.4*	-10.0	10.5	10.4	15.1
COC(=O)[C@H]1CN(C(=O)c2ccccc2)C(=O)N1	-5.2	-4.3	-1.7	-1.6	13.9	10.5
O=C1C(Cl)=C(Nc2ccccc2)C(=O)c2ccccc21	65.7	?	111.7*	2.3	.	.
Cc1nn(C)c(C)c1CN(C)S(=O)(=O)c1ccc(F)cc1	4.0	1.9	2.4	13.9	18.2	13.1
O=C(NCc1nc2ccccc2[nH]1)C1=C[C@@H](C2CCCCC2)C[C@@H](OCc2ccc(CO)cc2)O1	105.9*	37.5	2.3	31.0	-1.3	37.3
COc1ccc(NC(=S)NCCC(c2ccccc2)c2ccccc2)c(OC)c1	-0.4	-5.7	9.9	-13.1	7.3	25.1
Cc1oc2ccc(Br)cc2c(=O)c1-c1nn[nH]n1	-1.7	-4.1	-3.9	12.2	-6.8	-17.5
CN1C(=O)c2ccc(C(=O)Nc3ccc4c(c3)OCO4)cc2C1=O	-4.4	-10.3	-6.8	2.7	3.1	-10.5
COCCCNC1=C(Cl)C(=O)c2ccccc2C1=O	.	1.9	.	-0.9	14.7	6.3
CN(Cc1ccc(C(F)(F)F)cc1)C(=O)c1ccc2ccccc2n1	-2.7	4.4	-0.8	-1.9	10.0	-2.1
SMILES	Beta cell apopt	T cruzi inh	CSC inhib	Calb FLC	NLRP3 yeast inh	Mdm2-MdmX inh
Cc1sc2ncnc(NCC(C)(C)N3CCOCC3)c2c1C	85.0*	.	-6.6	?	20.0	32.3
Cc1cc(-c2ccc(C)c(S(=O)(=O)NCCN3CCC(C)CC3)c2)on1	-2.6	12.2	10.6	-44.9	13.3	-5.5
NC1=NS(=O)(=O)NC1c1ccc(Cl)cc1 (configuration not stated)	3.8	-1.9	16.3	-0.7	-0.4	-0.4
S=C(NC1CC1)SCc1ccco1	-16.3	.	.	.	13.1	20.5
Cc1ccccc1Nc1nc(N)nc(CN(C)c2ccccc2)n1	-1.1	-0.3	6.3	-0.8	5.0	24.4
CSc1cccc(NC(=S)N(CCCN2CCCC2)Cc2cccs2)c1	-10.1	-1.6	-8.5	-31.0	6.8	30.9
COC(=O)c1ccccc1-c1c2ccc(=N)cc-2oc2cc(N)ccc12	98.6*	.	.	.	17.7	44.7
O=C(NCc1cn(-c2ccccc2)nc1-c1ccc(F)cc1)c1cccc([N+](=O)[O-])c1	15.1	60.5*	13.6	11.9	21.0	9.0
